# How the values were obtained:
# Format in all cases: functional, cell-based
# HL-60 = experiment: Cytotoxicity against human HL60 cells after 3 days by MTT assay; conditions: HL-60, 72 h
# Procedure, shortened: (§1)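 Cells kept in RPMI-1640 with 10% fetal calf serum, 2 mM glutamine, streptomycin and penicillin at 37 °C, 5% CO2. Seeded at 10^5 cells/well (adherent) or 0.3 × 10^6 cells/well (suspension). […] Medium then replaced by 0.5 mg/mL MTT for 3 h, formazan dissolved in DMSO, absorbance read. IC50 by modified NCI protocol.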
# SF-295 = experiment: Cytotoxicity against human SF295 cells after 3 days by MTT assay; conditions: SF-295, 72 h; procedure, shortened: as §1
# MDA-MB-435 = experiment: Cytotoxicity against human MDA-MB-435 cells after 3 days by MTT assay; conditions: MDA-MB-435, 72 h
# Procedure, shortened: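 Seeded at 10^5 cells/well (adherent) or 0.3 × 10^6 cells/well (suspension). Medium then replaced by 0.5 mg/mL MTT for 3 h, formazan dissolved in DMSO, absorbance read. IC50 by modified NCI protocol.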
# HCT-8 = experiment: Cytotoxicity against human HCT8 cells after 3 days by MTT assay; conditions: HCT-8, 72 h; procedure, shortened: as §1
SMILES,IC50 (HL-60),IC50 (SF-295),IC50 (MDA-MB-435),IC50 (HCT-8)
CC(C)=CCN=C(N)N [GALEGINE],> 5 µg/mL,> 5 µg/mL,> 5 µg/mL,> 5 µg/mL
CC(C)=CCC/C(C)=C/CN=C(N)N [NITENSIDINE D],> 5 µg/mL,> 5 µg/mL,> 5 µg/mL,> 5 µg/mL
CC(C)=C/C=C/C1(C)CCN=C(N)N1 (stereo not given) [NITENSIDINE E],3.6 µg/mL,4.9 µg/mL,> 5 µg/mL,> 5 µg/mL
CC(C)=CCNC(=N)NCC=C(C)C [PTEROGYNIDINE],> 5 µg/mL,> 5 µg/mL,> 5 µg/mL,> 5 µg/mL
CC(C)=CCN(CC=C(C)C)C(=N)N [PTEROGYNINE],> 5 µg/mL,> 5 µg/mL,> 5 µg/mL,> 5 µg/mL
